SMILES strings stand for the structures.

One data set concerns HepG2 cells. In words: Cellular uptake of NR-labelled NPs, flow cytometry. The data set is classed as cell-based. Conditions: HepG2, NR 50 µg/ml, 0.5, 1 or 4 h. The essentials: (§1)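 Cells were seeded at 2x10^5 per well and cultured 24 h. They were co-incubated with Nile red-labelled nanoparticles at equal Nile red 50 µg/ml, then washed thrice with cold PBS and incubated a further 0.5, 1 or 4 h. Intracellular fluorescence was read by flow cytometry. Controls were untreated cells, free Nile red, and Nile red in unmodified PEG-PLGA nanoparticles.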
A general note: Flow cytometry measures light scatter and fluorescence of single cells or particles in a stream.

Another data set deals with A549 cells. Nature of the data set: Cellular uptake of NR-labelled NPs, flow cytometry. It counts as cell-based. Conditions: A549, NR 50 µg/ml, 0.5, 1 or 4 h. In short, it runs like this:
as §1

Data set [1] in a line: Hepatoma-targeted and bio-distribution detection. The data set is classed as in vivo, BALB/c nude mice. As to conditions: tumour model mice, intragastric NR 20 mg/kg.
A short description of data set [2]: Pharmacokinetics studies in rats. It counts as in vivo. As to conditions: male, SD, rat, plasma, po, 50 mg/kg.
Data set [3] concerns Hep3B-luc in situ transplanted tumours. In words: Antitumour activity in Hep3B-luc orthotopic xenograft model. It counts as in vivo, BALB/c nude mice. Conditions: intragastric 50 mg/kg ART once daily for 24 days, n=3. The essentials:
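Female BALB/c nude mice, 6-8 weeks, received 3x10^6 Hep3B-luc cells in 0.02 ml PBS:Matrigel (1:1) in the left hepatic lobe. They were randomized into four groups (including untreated control) once tumour fluorescence reached ~10^7. Test formulations were given intragastrically once daily for 24 days. Tumour signal and body weight were measured twice weekly. Inhibition = (ROIcontrol−ROIdrug)/ROIcontrol ×100% from mean tumour signals.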

With `CCN(CC)c1ccc2nc3c4ccccc4c(=O)cc-3oc2c1` [NR, Nile red], the “Cellular fluorescence (uptake)” value in the data set with HepG2 cells and in the data set on A549 cells was “little fluorescence” in each case. Besides, the “In vivo NR fluorescence in whole body and liver” value in data set [1] is “lower fluorescence levels at 2 h”.
Turning to `C[C@H]1[C@H](OC(=O)CCC(=O)O)O[C@@H]2O[C@@]3(C)CC[C@H]4[C@H](C)CC[C@@H]1[C@@]24OO3` [ART, Artesunate], in data set [2], the total exposure AUC(0-inf) (commonly total exposure, with the tail of the curve extrapolated) amounted to 2540 ng·h/mL; the AUC(0-t) (usually exposure summed from dosing to a finite time, without extrapolation to infinity) is 2540 ng·h/mL; the Cmax (in general, the maximum level reached in the sampled fluid or tissue) turned out to be 4580 ng/mL; the MRT (commonly a mean duration of stay, worked out from the concentration-time curve) is 30 min. Further, in data set [2], the time of peak concentration (Tmax) (usually the time from dosing to the highest level) was determined as 15 min and the half-life (commonly the time needed for the level to fall by half in the phase considered) is 15 min. The “Bioluminescence (ROI) (PG-21)” value in data set [3] was 4.49±0.55 x10^9 photons/sec.

Values taken from PMC10580252 (Experimental and Therapeutic Medicine, 2023).
